The target in series [1] is T1, Liver carboxylesterase (Sus scrofa, UniProt Q29550).
T1 sequence (Q29550 whole entry): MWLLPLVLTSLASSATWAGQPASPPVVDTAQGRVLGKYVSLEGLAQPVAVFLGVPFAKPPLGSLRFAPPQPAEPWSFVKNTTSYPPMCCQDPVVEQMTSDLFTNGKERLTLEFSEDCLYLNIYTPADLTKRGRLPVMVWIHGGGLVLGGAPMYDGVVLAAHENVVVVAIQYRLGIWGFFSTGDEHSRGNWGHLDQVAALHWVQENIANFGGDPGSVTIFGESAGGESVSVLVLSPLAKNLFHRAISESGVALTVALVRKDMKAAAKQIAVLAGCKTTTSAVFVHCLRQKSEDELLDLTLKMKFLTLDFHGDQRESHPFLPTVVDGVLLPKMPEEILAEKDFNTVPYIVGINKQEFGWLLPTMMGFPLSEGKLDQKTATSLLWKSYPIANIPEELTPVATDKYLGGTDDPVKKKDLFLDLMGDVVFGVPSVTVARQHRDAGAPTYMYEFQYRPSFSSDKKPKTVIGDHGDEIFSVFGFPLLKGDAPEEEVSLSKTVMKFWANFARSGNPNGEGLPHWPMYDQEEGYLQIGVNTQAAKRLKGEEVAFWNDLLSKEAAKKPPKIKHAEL
Briefly: Inhibition of porcine liver carboxylesterase using 4-NPA as substrate preincubated for 10 mins followed by substrate addition by spectrophotometric analysis. The series is classed as tissue-based. The essentials: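 Porcine liver CES, 0.02 unit/mL, in 0.1 M K/Na phosphate pH 8.0, 25 °C; compound in DMSO (2% v/v final) preincubated 10 min, then 1 mM 4-nitrophenyl acetate; 4-nitrophenol read at 405 nm, enzyme-free blanks. Screening at 20 μM in three separate experiments; IC50 from eight concentrations between 10^-12 and 10^-4 M, residual activity relative to inhibitor-free control.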

Series [2] addresses T2, Acetylcholinesterase (Homo sapiens, UniProt P22303). The series is described as follows: Inhibition of human erythrocyte AChE using acetylthiocholine iodide as substrate preincubated for 10 mins followed by substrate addition by Ellman's method. On the technique in general: In Ellman's method for cholinesterases, released thiocholine reacts with DTNB.
Series [3] deals with T3, Cholinesterase (Equus caballus, UniProt P81908). Briefly: Inhibition of equine serum BuChE using […] as substrate preincubated for 10 mins followed by substrate addition by Ellman's method.
Series [4] in a line: Antioxidant activity assessed as trolox equivalent of ABTS radical cation scavenging activity incubated for 24 hrs by UV-Vis spectrophotometric analysis. Type of series: functional.
Series [5] can be described thus: Antioxidant activity assessed as decrease in ABTS radical cation scavenging activity incubated for 24 hrs by UV-Vis spectrophotometric analysis. Type of series: functional.
The target in series [6] is T4, Liver carboxylesterase 1 (Homo sapiens, UniProt P23141).
T4 sequence (P23141 whole entry): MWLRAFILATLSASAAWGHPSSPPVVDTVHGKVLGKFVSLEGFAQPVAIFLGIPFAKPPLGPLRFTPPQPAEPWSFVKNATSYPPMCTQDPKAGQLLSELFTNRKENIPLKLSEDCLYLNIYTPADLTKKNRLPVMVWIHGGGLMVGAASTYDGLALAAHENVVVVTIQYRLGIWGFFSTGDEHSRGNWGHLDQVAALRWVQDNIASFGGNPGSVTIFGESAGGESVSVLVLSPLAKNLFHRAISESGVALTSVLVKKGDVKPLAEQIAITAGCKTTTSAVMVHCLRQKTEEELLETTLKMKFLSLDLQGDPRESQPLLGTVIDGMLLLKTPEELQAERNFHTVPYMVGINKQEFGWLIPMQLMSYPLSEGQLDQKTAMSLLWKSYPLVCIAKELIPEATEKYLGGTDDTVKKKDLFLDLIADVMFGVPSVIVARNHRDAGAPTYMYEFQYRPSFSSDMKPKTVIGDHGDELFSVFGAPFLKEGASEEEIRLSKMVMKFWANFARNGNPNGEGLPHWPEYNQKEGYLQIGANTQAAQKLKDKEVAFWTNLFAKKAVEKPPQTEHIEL
Briefly: Inhibition of human recombinant CES1 expressed in baculovirus infected BTI insect cells using 4-NPA as substrate by spectrophotometric analysis. The essentials: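 Recombinant hCES1 (baculovirus/BTI insect cells), 0.02 unit/mL, in 0.1 M K/Na phosphate pH 7.4, 25 °C; compound (DMSO, 2% v/v final) preincubated 10 min, then 1 mM 4-nitrophenyl acetate added; 4-nitrophenol release read at 405 nm against enzyme-free blank. IC50 from eight concentrations (10^-12–10^-4 M) relative to inhibitor-free control.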

A short description of series [7]: Cytotoxicity against human FetMSC cells assessed as reduction in cell viability after 72 hrs by MTT assay. The series is classed as cell-based. Summed up: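 Human fetal MSC (bone-marrow fibroblast-like, nonimmortalized; ≤10–15 passages) grown in F12/DMEM with 10% FBS, 3 mM L-glutamine, penicillin/streptomycin. Seeded at 6×10^3 cells/well; after 24 h, medium replaced with compound at 100, 250, 500 μM for 72 h; controls 0.1% DMSO. MTT 0.5 mg/ml for 4 h, formazan dissolved in DMSO, read at 570 nm; control = 100%.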

Series [8] is described as follows: Acute toxicity in ip dosed CD-1 mouse observed for 14 days. The conditions noted are these: in vivo, time 14 day. The series is classed as organism-based. The essentials:
(§1)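 CD-1 mice given compound intraperitoneally in 2% (w/v) starch mucilage, three animals per dose group; lethality observed over 14 days; procedure based on OECD recommendations.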

The nature of series [9]: Acute toxicity in CD-1 mouse assessed as effect on mouse death at 600 mg/kg, ip measured after 14 days. The series is classed as organism-based. The conditions noted are these: in vivo, 336 h, time 14 day. The essentials:
as §1

For series [10], the target named is T1, Liver carboxylesterase. Briefly: Competitive inhibition of porcine liver carboxylesterase by double reciprocal Lineweaver-Burk plot analysis. Type of series: tissue-based. Summed up: (§2)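 Porcine liver CES residual activity measured with 3 increasing inhibitor concentrations and 5–6 decreasing 4-nitrophenyl acetate concentrations after 10 min preincubation at 25 °C; parallel inhibitor-free controls. Initial velocities plotted as Lineweaver–Burk double-reciprocal plots to derive mechanism and steady-state inhibition constants; each experiment in triplicate.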

For series [11], the target named is T1, Liver carboxylesterase. Briefly: Non-competitive inhibition of porcine liver carboxylesterase by double reciprocal Lineweaver-Burk plot analysis. The series is classed as tissue-based. The conditions noted are these: pig. The essentials: as §2
The target of series [12] is T2, Acetylcholinesterase. The series is described as follows: Competitive inhibition of human erythrocyte AChE by double reciprocal Lineweaver-Burk plot analysis. The essentials:
(§3)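 Residual activity measured with 3 increasing inhibitor concentrations and 5–6 decreasing substrate concentrations (ATCh for AChE, BTCh for BChE), DTNB read-out, 0.1 M K/Na phosphate pH 7.5, 25 °C; 10 min enzyme–inhibitor preincubation before substrate; no-inhibitor parallel control; triplicate; mechanism from Lineweaver-Burk plots.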

Series [13] concerns the target T2, Acetylcholinesterase. The series is described as follows: Non-competitive inhibition of human erythrocyte AChE by double reciprocal Lineweaver-Burk plot analysis. The essentials: as §3
In series [14] the target is T3, Cholinesterase. Briefly: Competitive inhibition of equine serum BuChE by double reciprocal Lineweaver-Burk plot analysis. Summed up: as §3
The target in series [15] is Cholinesterase (Equus caballus) (UniProt P81908). Briefly: Non-competitive inhibition of equine serum BuChE by double reciprocal Lineweaver-Burk plot analysis. Summed up:
as §3

Series [16] can be described thus: Acute toxicity in CD-1 mouse assessed as effect on mouse death at 900 mg/kg, ip measured after 14 days. The series is classed as organism-based. The conditions noted are these: in vivo, 336 h, time 14 day. Summed up:
as §1

T2 sequence (P22303 whole entry): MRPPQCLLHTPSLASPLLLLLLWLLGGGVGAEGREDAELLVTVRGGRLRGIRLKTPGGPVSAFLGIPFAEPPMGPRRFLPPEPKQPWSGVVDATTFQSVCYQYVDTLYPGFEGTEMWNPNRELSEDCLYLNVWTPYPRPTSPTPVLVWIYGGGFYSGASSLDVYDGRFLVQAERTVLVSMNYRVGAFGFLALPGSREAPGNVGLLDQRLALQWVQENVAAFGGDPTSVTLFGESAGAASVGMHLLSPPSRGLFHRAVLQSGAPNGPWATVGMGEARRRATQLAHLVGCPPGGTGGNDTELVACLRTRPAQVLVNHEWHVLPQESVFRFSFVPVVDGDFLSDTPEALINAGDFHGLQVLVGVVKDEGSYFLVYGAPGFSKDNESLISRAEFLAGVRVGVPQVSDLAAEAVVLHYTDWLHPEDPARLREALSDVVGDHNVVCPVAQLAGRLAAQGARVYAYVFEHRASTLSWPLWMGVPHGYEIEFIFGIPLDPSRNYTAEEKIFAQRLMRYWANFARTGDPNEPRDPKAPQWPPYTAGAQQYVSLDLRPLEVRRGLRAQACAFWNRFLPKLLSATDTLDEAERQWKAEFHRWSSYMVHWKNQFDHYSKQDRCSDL
T3 sequence (P81908 whole entry): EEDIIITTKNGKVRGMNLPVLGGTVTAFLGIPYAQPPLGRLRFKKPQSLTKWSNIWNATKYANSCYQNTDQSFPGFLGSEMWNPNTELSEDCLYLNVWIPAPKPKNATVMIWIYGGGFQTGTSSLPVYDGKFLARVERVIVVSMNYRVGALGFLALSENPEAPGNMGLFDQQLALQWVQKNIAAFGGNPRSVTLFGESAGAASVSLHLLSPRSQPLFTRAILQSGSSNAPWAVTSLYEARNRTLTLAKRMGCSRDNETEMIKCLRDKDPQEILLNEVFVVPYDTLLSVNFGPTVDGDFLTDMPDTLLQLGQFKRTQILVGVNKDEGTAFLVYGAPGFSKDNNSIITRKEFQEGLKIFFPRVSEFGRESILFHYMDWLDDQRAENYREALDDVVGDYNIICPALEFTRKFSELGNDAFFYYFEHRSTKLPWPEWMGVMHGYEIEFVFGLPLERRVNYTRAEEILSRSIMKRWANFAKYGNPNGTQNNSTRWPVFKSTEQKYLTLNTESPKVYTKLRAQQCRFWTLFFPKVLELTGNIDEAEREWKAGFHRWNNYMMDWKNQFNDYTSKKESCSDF
Cholinesterase (Equus caballus), sequence (P81908 whole entry): as above

With `CCOC(=O)/C(=N\Nc1ccccc1)C(=O)C(F)(F)F`, the IC50 (usually the concentration needed to halve the response being measured) in [1] is 0.00614 µM; in series [2] it was 3.22 µM; in series [3], 8.42 µM; in series [5], 26.7 µM; in [6], 0.0061 µM; in series [7], over 500 µM. The Activity was 0.8 in series [4] and “Non-Toxic” in series [9]. In addition, the LD50 (usually the dose expected to kill half of the subjects tested) at 336 h in [8] amounted to 600 mg/kg.

Regarding `COC(=O)/C(=N\Nc1ccc(C)cc1)C(=O)C(F)(F)F`, the IC50 in series [1] stood at 0.0278 µM; in [2] it was 28.3 µM; in series [3] it was 33 µM; in series [5], 21.2 µM; in series [6] it was 0.0163 µM. Moreover, the Activity in series [4] was 0.98. Besides, the Ki (usually a measure of affinity in units of concentration, obtained from inhibition or displacement) in series [10] is 0.014 µM; in series [12], 10.1 µM; in series [14] it was 29.2 µM. Further, the alphaKi was 82.2 nM in [11], 139 µM in series [13] and 72.7 µM in series [15].

Take `CCOC(=O)/C(=N\Nc1ccc(C)cc1)C(=O)C(F)(F)F`: the half-inhibitory concentration (IC50) in [1] is 0.00741 µM; in [2], 7.32 µM; in series [3] it was 8.34 µM; in series [5], 21.4 µM; in series [6] it was 0.00292 µM; in series [7] it was over 500 µM. Moreover, the Activity is 0.95 in series [4] and “Non-Toxic” in [16]. Moreover, the LD50 at 336 h in [8] was determined as 900 mg/kg.

For the origin of these results see ChEMBL document CHEMBL4819068, “Novel potent bifunctional carboxylesterase inhibitors based on a polyfluoroalkyl-2-imino-1,3-dione scaffold” (Eur J Med Chem, 2021).
